A word on the LD50: it is the dose expected to kill half of the subjects tested. A high value points to a less toxic substance. The ED50 is the midpoint of the dose-response relation.

Data set [1] concerns Mus musculus. Briefly: Antiradiation activity in ip dosed whole-body gamma-irradiated mouse assessed as increase in mouse survival rate compound administered 30 mins prior irradiation. The data set is classed as functional. The note with it: light or radiation study, read-out: MED. Summed up: (§1)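 Mice were dosed ip or po with compound in water, or in physiological saline containing 0.3% methylcellulose and 0.1% Tween 80, usually at pH 5–7. Dosing came 15, 30 or 60 min before whole-body ¹³⁷Cs γ irradiation (141.5 rd/min; 849 rd for most compounds). The dose reported is the lowest giving the highest survival rate. Read-out was % survival at 30 days.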

For data set [2], the system named is Mus musculus. Briefly: Antiradiation activity in ip dosed whole-body gamma-irradiated mouse assessed as mouse survival compound administered 30 mins prior irradiation measured after 30 days relative to control. Type of data set: functional. The essentials: as §1
The nature of data set [3]: Toxicity ip dosed whole-body gamma-irradiated mouse compound administered 30 mins prior irradiation. Type of data set: organism-based. The note with it: in vivo.
The subject of data set [4] is Mus musculus. Briefly: Antiradiation activity in po dosed whole-body gamma-irradiated mouse assessed as mouse survival compound administered 30 mins prior irradiation measured after 30 days relative to control. Type of data set: functional. Summed up:
as §1

The test system of data set [5] is Mus musculus. Kind of data set: Antiradiation activity in ip dosed whole-body gamma-irradiated mouse assessed as increase in mouse survival rate compound administered 15 mins prior irradiation. The note with it: light or radiation study. Type of data set: functional. Summed up: as §1
The subject of data set [6] is Mus musculus. Kind of data set: Protective index, ratio of LD50 for mouse to ED50 for antiradiation activity in ip dosed whole-body gamma-irradiated mouse. The essentials: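 After ip dosing and whole-body ¹³⁷Cs γ irradiation (141.5 rd/min), ED50 (dose for 50% survival) was estimated from log dose-probit survival plots. Protective index was approximated as approx LD50 (mg/kg) × 1.5 / ED50 (mg/kg).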

Data set [7] is described as follows: Toxicity po dosed whole-body gamma-irradiated mouse compound administered 30 mins prior irradiation. The note with it: in vivo. The data set is classed as organism-based.
Data set [8] has as its system Mus musculus. Briefly: Antiradiation activity in po dosed whole-body gamma-irradiated mouse assessed as increase in mouse survival rate compound administered 30 mins prior irradiation. The data set is classed as functional. To be noted: light or radiation study, read-out: MED. Summed up: as §1
The nature of data set [9]: Toxicity ip dosed whole-body gamma-irradiated mouse compound administered 15 mins prior irradiation. Type of data set: organism-based. The note with it: in vivo.
The subject of data set [10] is Mus musculus. Briefly: Antiradiation activity in ip dosed whole-body gamma-irradiated mouse assessed as mouse survival compound administered 15 mins prior irradiation measured after 30 days relative to control. The data set is classed as functional. Summed up:
as §1

Consider `Br.NCC(N)CS` (stereo unspecified), for which, in the data set with Mus musculus [1], the minimal effective dose was found to be 200 mg/kg. Besides, the Survival with Mus musculus [2] is given as 20%. This molecule also gave an LD50 at 0.5 h in data set [3] of 800 mg/kg.

Take `Cl.NCCCC[C@H](N)CS`: the Survival with Mus musculus [4] is on record as 50%; in the data set with Mus musculus [10], 80%. In the data set on Mus musculus [5], the 50% effective dose (ED50) worked out at 10 mg/kg. The minimal effective dose in the data set with Mus musculus [5] (read-out: MED) is 25 mg/kg; in the data set on Mus musculus [8] it was 75 mg/kg. In addition, the PI with Mus musculus [6] is 13. In [7], this molecule returned an LD50 at 0.5 h of 450 mg/kg. In data set [9], this molecule had an LD50 at 0.25 h of 88 mg/kg.

The values are drawn from ChEMBL document CHEMBL3244256 (J Med Chem, 1979).
